Several values for one entry are separate records, joined by “and”; a condition that tells them apart may be missing. Identical values can stand only once. Activity calls are given as the source filed them.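 Rule for the calls: active = over 50% block of current through the KCNK9 TASK-3 potassium channel at 10 µM compound; inactive = the rest.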
Target: Potassium channel subfamily K member 9 (Homo sapiens) (UniProt Q9NPC2)
Experiment: blockers of KCNK9 channel currents – cell-based, automated electrophysiology, HEK293, SAR follow-up (AID 623898)
Conditions: HEK293 KCNK9, QPatch automated patch clamp current
In short: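 Assay system: inducible KCNK9-expressing HEK293 cells. Medium: 140 mM potassium external buffer, pH 7.40. Compound: cumulative compound concentration series on each cell. Times: 5 min compound exposure per concentration. Signal: automated whole-cell voltage clamp, current at -30 mV. Controls: 140 mM K+ baseline zero block, 2 mM Ba2+ full block.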

Chain of Potassium channel subfamily K member 9 (Homo sapiens) (Q9NPC2 whole entry, looked up): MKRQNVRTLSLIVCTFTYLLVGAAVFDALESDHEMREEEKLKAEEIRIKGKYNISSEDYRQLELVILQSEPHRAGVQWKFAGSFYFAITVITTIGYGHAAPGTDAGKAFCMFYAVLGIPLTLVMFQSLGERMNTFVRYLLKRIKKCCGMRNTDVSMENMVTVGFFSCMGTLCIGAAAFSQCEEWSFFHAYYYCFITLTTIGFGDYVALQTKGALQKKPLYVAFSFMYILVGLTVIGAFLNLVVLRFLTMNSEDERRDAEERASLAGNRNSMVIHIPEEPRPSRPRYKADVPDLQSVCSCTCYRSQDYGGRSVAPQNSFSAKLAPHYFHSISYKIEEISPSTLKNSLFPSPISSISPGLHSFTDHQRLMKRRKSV

IC50 | outcome | SMILES
670 nM |  | COc1ccccc1C(=O)Nc1cccc(NC(=O)c2ccccc2C(C)C)c1
710 nM |  | COc1ccccc1C(=O)Nc1cccc(NC(=O)c2ccccc2OC)c1
8100 nM |  | O=C(Nc1cccc(NC(=O)C2CCCCC2)c1)c1ccccc1
850 nM |  | O=C(Nc1cccc(NC(=O)c2ccccc2C(F)(F)F)c1)c1ccccc1
2240 nM |  | Cc1cccc(C(=O)Nc2cccc(NC(=O)c3cccc(C)c3)c2)c1
950 nM |  | Cc1cccc(C(=O)Nc2cccc(NC(=O)c3ccco3)c2)c1
380 nM |  | CCOc1ccccc1C(=O)Nc1cccc(NC(=O)c2cccc(C)c2)c1
600 nM |  | COc1ccccc1C(=O)Nc1cccc(NC(=O)c2ccccc2OC(F)(F)F)c1
270 nM |  | Cc1ccccc1C(=O)Nc1cccc(NC(=O)c2ccccc2)c1
990 nM |  | Cc1cccc(C(=O)Nc2cccc(NC(=O)c3ccccc3OC(F)(F)F)c2)c1
2520 nM |  | Cc1cccc(C(=O)Nc2cccc(NC(=O)c3ccccc3OCC(C)C)c2)c1
 | inactive | Cc1ccc(C(=O)Nc2cccc(NC(=O)c3ccccc3)c2)cc1
250 nM |  | CCOc1ccccc1C(=O)Nc1cccc(NC(=O)c2ccccc2C(F)(F)F)c1
2100 nM |  | CCOc1ccccc1NC(=O)c1cccc(NC(=O)c2cccc(C(F)(F)F)c2)c1
1490 nM |  | COc1ccccc1C(=O)Nc1cccc(NC(=O)c2cccc(C)c2)c1
2140 nM |  | CCOc1ccccc1NC(=O)c1cccc(NC(=O)c2ccccc2)c1
520 nM |  | CCOc1ccccc1NC(=O)c1cccc(NC(=O)c2ccccc2C(F)(F)F)c1
480 nM |  | Cc1cccc(C(=O)Nc2cccc(NC(=O)c3ccccc3C)c2)c1
2380 nM |  | CCOc1ccccc1NC(=O)c1cccc(NC(=O)c2cccc(C)c2)c1
420 nM |  | COc1cccc(C(=O)Nc2cccc(NC(=O)c3ccccc3)c2)c1
180 nM |  | CCOc1ccccc1C(=O)Nc1cccc(NC(=O)c2ccccc2OC)c1
 | inactive | O=C(Nc1cccc(NC(=O)c2ccc(C(F)(F)F)cc2)c1)c1ccccc1
8480 nM |  | COc1ccccc1NC(=O)c1cccc(NC(=O)c2ccccc2)c1
6100 nM |  | O=C(Nc1cccc(NC(=O)c2ccccn2)c1)c1ccccc1

Further lines, the compound ahead of its results:

SMILES | IC50 | outcome
CC(C1CC2CCC1C2)n1c(-c2ccsc2)n[nH]c1=S (centres undefined) | 620 nM | 
C[C@H]([C@@H]1CC2CC[C@H]1C2)n1c(-c2ccsc2)n[nH]c1=S |  | inactive
C[C@H](C1CCCCC1)n1c(-c2ccco2)n[nH]c1=S | 510 nM | 
Cc1cccc(-c2n[nH]c(=S)n2C(C)C2CC3CCC2C3)c1 (centres undefined) | 760 nM | 
CC(C1CC2CCC1C2)n1c(-c2ccccc2F)n[nH]c1=S (centres undefined) | 250 nM | 
CCOc1ccccc1NC(=O)c1cccc(NC(=O)CC2CCCC2)c1 | 3900 nM | 
C[C@@H]([C@@H]1CC2CC[C@H]1C2)n1c(-c2ccsc2)n[nH]c1=S | 410 nM and 680 nM | 
COc1cccc(-c2n[nH]c(=S)n2C(C)C2CC3CCC2C3)c1 (centres undefined) | 280 nM | 
COc1ccc(-c2n[nH]c(=S)n2C(C)C2CC3CCC2C3)cc1 (centres undefined) | 330 nM | 
CC(C)n1c(-c2ccco2)n[nH]c1=S |  | inactive
S=c1[nH]nc(-c2ccco2)n1CC1CCCCC1 | 3780 nM | 
COc1ccc(CCSc2nnc(-c3ccco3)n2C(C)C2CC3CCC2C3)cc1OC (centres undefined) | 5480 nM | 
CC(C1CC2CCC1C2)n1c(-c2ccoc2)n[nH]c1=S (centres undefined) | 940 nM | 
CC(CC1CC2CCC1C2)n1c(-c2ccco2)n[nH]c1=S (centres undefined) | 590 nM | 
C[C@H](C1CCCCC1)n1c(-c2ccsc2)n[nH]c1=S | 680 nM | 
CC(C1CC2CCC1C2)n1c(-c2ccco2)n[nH]c1=S (centres undefined) | 250 nM and 230 nM | 
CCOc1ccccc1NC(=O)c1cccc(NC(=O)C2CCCCC2)c1 | 1110 nM | 
Cc1ccccc1-c1n[nH]c(=S)n1C(C)C1CC2CCC1C2 (centres undefined) | 960 nM | 
CC(C1CC2CCC1C2)n1c(-c2ccccc2Cl)n[nH]c1=S (centres undefined) | 950 nM | 
C[C@@H](C1CCCCC1)n1c(-c2ccco2)n[nH]c1=S | 6660 nM | 
CC(C1CC2CCC1C2)n1c(-c2cccc(N(C)C)c2)n[nH]c1=S (centres undefined) | 1720 nM | 
CCOc1ccccc1NC(=O)c1cccc(NC(=O)CC2CCCCC2)c1 | 4730 nM | 
CC(C1CC2CCC1C2)n1c(-c2ccco2)nn(CCc2ccncc2)c1=S (centres undefined) | 490 nM | 
COc1ccccc1NC(=O)c1cccc(NC(=O)C2CCCC2)c1 | 3160 nM | 
CCOc1ccccc1NC(=O)c1cccc(NC(=O)c2ccccc2OC(F)(F)F)c1 | 1490 nM | 
CCOc1ccccc1C(=O)Nc1cccc(NC(=O)C2CCCC2)c1 | 490 nM | 
COc1ccccc1-c1n[nH]c(=S)n1C(C)C1CC2CCC1C2 (centres undefined) | 1040 nM | 
CC(C1CC2CCC1C2)n1c(-c2ccccc2)n[nH]c1=S (centres undefined) | 1240 nM | 
CC(C1CC2CCC1C2)n1c(-c2cccc(Cl)c2)n[nH]c1=S (centres undefined) | 960 nM | 
C[C@@H]([C@@H]1CC2CC[C@H]1C2)n1c(-c2ccco2)n[nH]c1=S | 410 nM | 

— PubChem BioAssay AID623898 (Johns Hopkins Ion Channel Center, 2012)
